# Measurements taken from ChEMBL document CHEMBL1140662, “Benzo[b]thiophene-based histone deacetylase inhibitors” (Bioorg Med Chem Lett, 2007).
# Legend:
# Histone deacetylase 1 [1] = molecular target: T1, Histone deacetylase 1 (Homo sapiens, UniProt Q13547); assay: Inhibition of HDAC1
# Procedure, shortened: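 Epitope-tagged human HDAC1 complex, immuno-purified from stably expressing mammalian cells, tested against a commercial HDAC substrate. IC50 values are means of three experiments.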
# [2] = Antiproliferative activity against mouse SC9 cells; type: functional, cell-based
# Procedure, shortened: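 Murine erythroleukemia SC-9 cells were exposed to vehicle or increasing compound concentrations for 48 h, and proliferation was read by MTS assay. IC50 values are means of three experiments.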
# Histone deacetylase 1 [3] = molecular target: T1, Histone deacetylase 1; assay: Inhibition of HDAC1 at 10 uM
# T1 sequence (Q13547 whole entry): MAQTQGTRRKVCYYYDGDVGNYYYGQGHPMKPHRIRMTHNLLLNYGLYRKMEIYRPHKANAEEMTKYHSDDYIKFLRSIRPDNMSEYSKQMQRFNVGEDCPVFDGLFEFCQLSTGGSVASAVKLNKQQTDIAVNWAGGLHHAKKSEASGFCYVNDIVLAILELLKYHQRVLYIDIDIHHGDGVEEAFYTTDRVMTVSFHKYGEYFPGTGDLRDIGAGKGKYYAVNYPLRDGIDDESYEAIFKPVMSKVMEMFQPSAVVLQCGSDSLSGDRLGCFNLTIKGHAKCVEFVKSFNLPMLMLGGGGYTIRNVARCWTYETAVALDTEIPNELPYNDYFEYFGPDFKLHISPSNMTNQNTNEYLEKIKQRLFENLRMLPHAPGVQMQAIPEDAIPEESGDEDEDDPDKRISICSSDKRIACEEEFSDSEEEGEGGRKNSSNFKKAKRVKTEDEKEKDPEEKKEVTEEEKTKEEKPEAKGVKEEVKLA
Structure (SMILES),IC50 (Histone deacetylase 1 [1]) [nM],IC50 [2] [nM],inhibition (Histone deacetylase 1 [3]) [%]
O=C(NO)c1cc2cc(CNCCc3ccccc3)ccc2s1,200,945,
O=C(Cc1ccc(F)cc1)Nc1ccc2cc(C(=O)NO)sc2c1,20,230,
CC[C@@H](C(=O)Nc1ccc2cc(C(=O)NO)sc2c1)c1ccccc1,60,530,
O=C(NO)c1cc2ccc(CNCCc3ccccc3)cc2s1,128,455,
O=C(NCc1ccc2cc(C(=O)NO)sc2c1)c1ccccc1,10,190,
O=C(NO)c1cc2cc(CNCc3ccccc3)ccc2s1,,475,
O=C(CCc1ccccc1)Nc1ccc2cc(C(=O)NO)sc2c1,55,5580,
O=C(Cc1ccccc1)Nc1ccc2sc(C(=O)NO)cc2c1,30,1160,
COc1ccc(CC(=O)Nc2ccc3cc(C(=O)NO)sc3c2)cc1,20,205,
O=C(Nc1ccccc1)c1ccc2sc(C(=O)NO)cc2c1,600,6140,
O=C(Cc1ccccc1)Nc1ccc2cc(C(=O)NO)sc2c1,10,220,
O=C(NO)c1cc2ccc(CNc3ccccc3)cc2s1,45,1780,
CC[C@H](C(=O)Nc1ccc2cc(C(=O)NO)sc2c1)c1ccccc1,20,140,
COC(=O)c1ccc2cc(C(=O)NO)sc2c1,,13900,
CCC(C(=O)Nc1ccc2cc(C(=O)NO)sc2c1)c1ccccc1 (stereo unspecified),40,225,
O=C(Nc1ccc2cc(C(=O)NO)sc2c1)c1ccccc1,,2900,
O=C(NO)c1cc2ccc(CNCc3ccccc3)cc2s1,50,160,
O=C(NO)c1cc2cc(CNc3ccccc3)ccc2s1,175,4870,
O=C(NCCc1ccccc1)c1ccc2sc(C(=O)NO)cc2c1,155,5330,
O=C(NO)c1csc2ccccc12,,,38
O=C(NO)c1ccsc1,9700,,
O=C(NCc1ccccc1)c1ccc2sc(C(=O)NO)cc2c1,75,1700,
O=C(Cc1ccccc1)NCc1ccc2cc(C(=O)NO)sc2c1,70,1220,
O=C(NCc1ccccc1)c1ccc2cc(C(=O)NO)sc2c1,55,1100,
O=C(NC(c1ccccc1)c1ccccc1)c1ccc2cc(C(=O)NO)sc2c1,285,2960,
O=C(NO)c1cccs1,6600,,
